# Laboratory results published in PubChem BioAssay.
# Active and inactive are the calls of the source.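 Rule for the calls, unless noted: active = inhibition above 20% together with a positive visual image hit; inconclusive = visual image hit but inhibition not above 20%; inactive = no visual image hit.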
# Assays:
# [1] = inhibitors of TNFa-induced NFkB p65 translocation, primary screen, imaging, HUVEC, MLSMR starter and 10KST1 sets (AID 438); conditions: HUVEC TNFa-induced p65 nuclear translocation; cell count: measured here: nuclei count (cytotoxicity indicator), at 2.08 µM; inhibition: at 2 µM, stronger effect = higher value, 0% TNFa-plus-vehicle, 100% no-TNFa wells;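 note: compound added about 3h40 before a 20 min TNFalpha stimulation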;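 for inhibition: signal is the nuclear over cytoplasmic p65 intensity ratio per well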
# [2] = reduction of polyQ htt aggregates in cells – imaging, exon1htt(103Q)mCFP cells, high-content imaging, primary screen (AID 483;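 active = visual image review flags a hit and inhibition of aggregation exceeds 20%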;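 note: compound exposure lasted 3 days before fixation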;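 for nuclei count: percent of the per-plate median nuclei count of sample wells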); conditions: exon1htt(103Q)mCFP cell line, aggregate imaging, at 2 µM; inhibition of aggregation: stronger effect = higher value; nuclei count: measured here: cell count, toxicity
# [3] = endothelial E-selectin expression blockers – imaging, HUVEC, immunofluorescence, MLSMR starter and 10KST1 sets, primary screen (AID 487;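 active = visually confirmed hit in the image check and inhibition above 20%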;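 for inhibition: signal is fraction of cell area covered by stained E-selectin grains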;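 for nuclei count: 100% = median nuclei count of all wells on the same plate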); conditions: HUVEC TNFalpha-induced E-selectin immunofluorescence imaging, at 2 µM; inhibition: stronger effect = higher value; nuclei count: measured here: cell number, toxicity
# [4] = target: Voltage-gated potassium channel subunit beta-2 (Rattus norvegicus) (UniProt P62483); assay: inhibitors of rat Kvbeta2 reductase activity – biochemical, NADPH fluorescence, primary screen (AID 622;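 active = fluorescence slope higher than the sample average by over 3 SD, cut at about -0.22 in these data, passing the limit was not always enough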;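 note: slope of raw intensity against log time taken from 70 to 1610 s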); conditions: recombinant KvBeta, 4-cyanobenzaldehyde reduction, at 10 µM, stronger effect = higher value
# Voltage-gated potassium channel subunit beta-2 (Rattus norvegicus), sequence (P62483 whole entry, looked up): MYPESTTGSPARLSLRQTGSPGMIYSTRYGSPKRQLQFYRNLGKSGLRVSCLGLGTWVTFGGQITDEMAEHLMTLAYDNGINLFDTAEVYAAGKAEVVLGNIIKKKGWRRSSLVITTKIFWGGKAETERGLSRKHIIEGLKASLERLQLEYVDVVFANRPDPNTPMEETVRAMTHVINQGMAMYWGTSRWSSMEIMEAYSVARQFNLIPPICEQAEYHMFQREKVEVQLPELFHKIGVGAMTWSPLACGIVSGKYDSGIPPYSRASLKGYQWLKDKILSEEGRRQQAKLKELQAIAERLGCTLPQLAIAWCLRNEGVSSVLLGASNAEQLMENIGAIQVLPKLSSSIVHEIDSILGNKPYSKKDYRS
# [5] = target: Voltage-gated potassium channel subunit beta-2 (Rattus norvegicus) (UniProt P62483); assay: enhancers of rat Kvbeta2 NADPH turnover – biochemical, NADPH fluorescence, primary screen (AID 623;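 active = NADPH fluorescence slope more negative than the mean of all samples by about 3 SD, 99.7% confidence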;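 note: fluorescence intensity change per second fitted from 20 to 320 s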); conditions: Recombinant KvBeta, NADPH fluorescence decrease slope, 10 min; at 10 µM; stronger effect = lower value
# [6] = target: Muscarinic acetylcholine receptor M4 (Homo sapiens) (UniProt P08173); assay: M4-linked GIRK flux change, two-sided – cell-based, HEK293 M4/GIRK, thallium flux, BTC-AM, M4 allosteric agonist project, primary screen (AID 625;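 active = fluorescence slope after compound addition differing from the mean of all tested samples at 99.7% confidence, mostly higher but some lower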;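 note: thallium influx through GIRK channels coupled to M4 in HEK293 cells with BTC-AM dye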); conditions: at 10 µM, actives lie on both sides
# Muscarinic acetylcholine receptor M4 (Homo sapiens), sequence (P08173 whole entry, looked up): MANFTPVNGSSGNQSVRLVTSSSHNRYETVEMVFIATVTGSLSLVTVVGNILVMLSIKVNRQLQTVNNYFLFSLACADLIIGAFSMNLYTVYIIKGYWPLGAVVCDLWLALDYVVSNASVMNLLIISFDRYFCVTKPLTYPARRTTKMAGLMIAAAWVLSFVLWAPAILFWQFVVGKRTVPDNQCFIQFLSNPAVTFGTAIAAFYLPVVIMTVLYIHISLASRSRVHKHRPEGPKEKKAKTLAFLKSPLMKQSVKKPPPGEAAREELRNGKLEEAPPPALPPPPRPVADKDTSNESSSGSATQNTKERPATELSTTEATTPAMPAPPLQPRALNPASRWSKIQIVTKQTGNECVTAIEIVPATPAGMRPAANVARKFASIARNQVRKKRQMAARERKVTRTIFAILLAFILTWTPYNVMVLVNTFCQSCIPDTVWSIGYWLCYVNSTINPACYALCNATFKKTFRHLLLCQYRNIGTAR
# Procedure, shortened: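 Material: M4/GIRK1/GIRK2 stable HEK293 cell line. Medium: pH 7.3 thallium assay buffer. Dosing: single compound concentration, 10 µM final. Schedule: 1 h dye loading, 2 min kinetic read. Measured by: kinetic fluorescence with BTC-AM dye. Read-out: post-addition slope, 15–24 s, of baseline-normalized fluorescence. Benchmarks: carbachol and DMSO controls.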
# [7] = blockers of RIG-like receptor reporter activation – cell-based, Sendai virus stimulus, luciferase, 10K MLSCN set, TLR/RLR signaling modifier project, primary screen (AID 602276;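 active = inhibition at or above 50% at 10 µM; inactive = inhibition below 50%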;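 note: firefly luciferase from ISG56 promoter only with Renilla not read in this screen; 0% = Sendai virus plus DMSO and 100% = medium plus DMSO without virus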); conditions: HEK293 RL24 IRF3 luciferase reporter, at 10 µM, stronger effect = higher value
# [8] = TLR3 IRF3 reporter activation blockers – cell-based, poly I:C stimulus, luciferase, 10K MLSCN set, primary screen (AID 602277;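 active = inhibition of the reporter signal at or above 50%; inactive = inhibition below 50%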); conditions: HEK293-TLR3 RL24 IRF3 luciferase reporter, at 10 µM, stronger effect = higher value
Compound,cell count [1],inhibition [1],inhibition of aggregation [2],nuclei count [2],inhibition [3],nuclei count [3],fluorescence slope [4],NADPH fluorescence slope [5],fluorescence slope [6],inhibition [7],inhibition [8]
COc1ccc(C(=O)NCCn2ccc3ccccc32)cc1,238,7.3% (inactive),25.9% (inactive),104%,-36.9% (inactive),95%,-0.386 (inactive),-5.6e-06 (inactive),0.008 (inactive),5.56% (inactive),-49.2% (inactive)
O=C(CSc1nc2ccc(Cl)cc2[nH]1)NCc1ccco1,273,17.8% (inactive),-10.2% (inactive),109%,-3.9% (inactive),109%,-0.611 (inactive),1.5e-05 (inactive),0.00642 (inactive),17.9% (inactive),20.8% (inactive)
CSc1ccccc1C(=O)NC1CC2CCC1C2 (stereo not drawn),246,4.5% (inactive),13.1% (inactive),93.5%,15.4% (inactive),91.1%,-0.535 (inactive),-1.1e-05 (inactive),0.00469 (inactive),24.1% (inactive),24.1% (inactive)
Cc1ccc(S(=O)(=O)Cc2ccc(C(=O)NCc3ccc4c(c3)OCO4)o2)cc1,592,-1.9% (inactive),-21.6% (inactive),86.7%,-16.5% (inactive),106%,-0.454 (inactive),-9.9e-06 (inactive),0.00504 (inactive),9.39% (inactive),14.2% (inactive)
Clc1ccc(Cc2nn3c(-c4ccncc4)nnc3s2)cc1,322,-5.1% (inactive),5.5% (inactive),83.3%,-102% (inactive),110%,-0.523 (inactive),-0.000147 (inactive),0.00382 (inactive),-1.37% (inactive),-9.67% (inactive)
O=C(COc1ccc(Cl)cc1)Nc1ncccn1,436,-3.8% (inactive),4.3% (inactive),98.6%,-12.3% (inactive),87.1%,-0.456 (inactive),-7.3e-05 (inactive),0.00491 (inactive),14.4% (inactive),-0.516% (inactive)
O=C(Cn1nnc2c(cnn2-c2ccc(F)cc2)c1=O)c1ccccc1F,438,5.1% (inactive),-13.6% (inactive),104%,-86.3% (inactive),118%,-0.553 (inactive),-4.4e-05 (inactive),0.00571 (inactive),11.8% (inactive),10.7% (inactive)
COC(=O)c1c(NC(=O)c2ccc(S(=O)(=O)N3CCOCC3)cc2)sc2c1CCN(C)C2,296,-9.1% (inactive),3% (inactive),117%,-25.5% (inactive),114%,-0.483 (inactive),-5.3e-05 (inactive),0.0054 (inactive),-9.85% (inactive),15.9% (inactive)
O=C(Nc1ccc(Cl)c(Cl)c1)Nc1cc(C(=O)N2CCOCC2)ccc1N1CCCCC1,580,-17.7% (inactive),-5.4% (inactive),114%,-44.8% (inactive),114%,-0.441 (inactive),-7.7e-06 (inactive),0.00555 (inactive),13.7% (inactive),13.1% (inactive)
COc1ccc(N(CC(=O)NC2CCCC2)C(=O)Cn2nnc(-c3ccc(C)cc3)n2)cc1,465,-3.9% (inactive),8.3% (inactive),90.6%,-65.7% (inactive),106%,-0.587 (inactive),8e-06 (inactive),0.00452 (inactive),-14.1% (inactive),0.19% (inactive)
O=C(NCc1ccc2c(c1)OCO2)c1cc2n(n1)C(C(F)(F)F)CC(c1ccc3c(c1)OCO3)N2 (stereo not drawn),407,-1.6% (inactive),26.5% (inactive),89.1%,-32% (inactive),106%,-0.558 (inactive),-4.2e-05 (inactive),0.0053 (inactive),18.5% (inactive),24.4% (inactive)
O=C(O)CCCC(=O)Nc1ccc(Br)cc1C(=O)O,398,3.8% (inactive),-5.6% (inactive),108%,12.5% (inactive),103%,-0.57 (inactive),2.4e-05 (inactive),0.00576 (inactive),16.9% (inactive),20.6% (inactive)
COc1ccc(-c2cc(C(F)(F)F)nc(SCC(=O)NCc3ccco3)n2)cc1OC,614,-9.9% (inactive),-5.9% (inactive),94%,-20.4% (inactive),103%,-0.304 (inactive),-1.1e-05 (inactive),0.00529 (inactive),24.6% (inactive),23.2% (inactive)
CCOc1ncccc1C(=O)Nc1ccc2c(C)cc(=O)oc2c1,585,5.8% (inactive),10% (inactive),92.5%,-26.9% (inactive),96.9%,-0.535 (inactive),-3.1e-05 (inactive),0.00712 (inactive),10.1% (inactive),4.34% (inactive)
CCC(C)OC(=O)n1ccc(C(=O)Nc2nccs2)n1 (stereo not drawn),604,-8.2% (inactive),8.2% (inactive),95%,-79.6% (inactive),131%,-0.575 (inactive),-1.9e-05 (inactive),0.00527 (inactive),-5.02% (inactive),-27.4% (inactive)
O=C(Nc1cccc(C(=O)N2CCOCC2)c1)c1cccnc1,282,-15.4% (inactive),-7.7% (inactive),106%,-25.3% (inactive),116%,-0.546 (inactive),-0.000161 (inactive),0.00393 (inactive),-1.23% (inactive),0.71% (inactive)
COc1ccc(OC)c(NC(=O)CSc2nc3ccccc3c(=O)n2CCNC(C)=O)c1,497,-4.3% (inactive),10.1% (inactive),111%,-17.6% (inactive),115%,-0.455 (inactive),4e-05 (inactive),0.00813 (inactive),14.7% (inactive),18.6% (inactive)
CCn1c(SCC(=O)Nc2nccs2)nnc1-c1ccncc1,331,-1.4% (inactive),-8.7% (inactive),110%,-20.2% (inactive),129%,-0.454 (inactive),-2.4e-05 (inactive),0.00633 (inactive),14.8% (inactive),21.3% (inactive)
CCN1CCN(Cc2ccc(NC(=O)Nc3ccc(SC)cc3)cc2)CC1,268,-1.7% (inactive),16.3% (inactive),97.3%,-52.1% (inactive),93.5%,-0.54 (inactive),-3.4e-05 (inactive),0.00398 (inactive),-29.9% (inactive),-81.3% (inactive)
CN(C)S(=O)(=O)n1cnc(-c2ccccc2)c1-c1ccccc1,382,2.8% (inactive),10.1% (inactive),100%,-26.1% (inactive),107%,-0.497 (inactive),-9.7e-06 (inactive),0.00475 (inactive),11.2% (inactive),20.5% (inactive)
CC1CCN(CCC(=O)Nc2ccc(Br)cc2)CC1,612,7.4% (inactive),-13.6% (inactive),99.8%,88.6% (active),179%,-0.42 (inactive),2.4e-06 (inactive),0.00434 (inactive),14% (inactive),19.3% (inactive)
CCOC(=O)C(CC)Sc1ncnc2nc[nH]c12 (stereo not drawn),351,1.9% (inactive),-18.9% (inactive),98.7%,-46% (inactive),123%,-0.555 (inactive),-2.8e-05 (inactive),0.00496 (inactive),3.43% (inactive),5.34% (inactive)
CCn1c(=O)cc(OCC(=O)NCCCN2CC(C)CC(C)C2)c2ccccc21 (stereo not drawn),395,-5.5% (inactive),-18.3% (inactive),111%,-25% (inactive),123%,-0.511 (inactive),-0.000129 (inactive),0.00485 (inactive),69.4% (active),55.8% (active)
CC(C)CCNC(=O)NC(=O)CN1C(=O)NC2(CCCCC2)C1=O,560,-14.9% (inactive),13.2% (inactive),106%,-209% (inactive),87%,-0.498 (inactive),7.2e-05 (inactive),0.00636 (inactive),-8.08% (inactive),-2.49% (inactive)
Cc1cc(C(=O)CSCc2nnc3n(CCC(C)C)c(=O)c4ccccc4n23)c(C)n1C,284,-11.2% (inactive),-1.8% (inactive),94.2%,-26.1% (inactive),88.8%,-0.558 (inactive),3.1e-06 (inactive),0.00507 (inactive),14.8% (inactive),26.1% (inactive)
CC(=O)N1C(=O)c2cccc3cccc(c23)C(=O)N1C(C)=O,776,4.6% (inactive),-3.8% (inactive),93.6%,-62.5% (inactive),120%,-0.444 (inactive),-2.9e-05 (inactive),0.00473 (inactive),18.6% (inactive),15.3% (inactive)
CCn1c(=O)cc(SCC(=O)NCC2CCCO2)c2ccccc21 (stereo not drawn),404,-4.9% (inactive),0% (inactive),97.1%,32.5% (inactive),103%,-0.568 (inactive),-1.6e-05 (inactive),0.00498 (inactive),18.5% (inactive),34.6% (inactive)
CC1=C(C#N)C(=O)NC(C)(C)C1,410,4.1% (inactive),-3.7% (inactive),100%,6.4% (inactive),109%,-0.413 (inactive),1.8e-05 (inactive),0.00867 (inactive),13.9% (inactive),21.4% (inactive)
